Assay results reported in article PMC4120261 (Biofouling, 2013).

Experiments:
[1] = target: WspR (Pseudomonas aeruginosa, UniProt Q9HXT9); assay: EnzChek pyrophosphate assay; assay type: biochemical
Method in brief: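 C-terminally 6×His-tagged WspR is expressed in E. coli BL21(DE3) in LB with 100 μg ml−1 ampicillin at 37 °C, then induced at A600 1.0 with 1 mM IPTG at 18 °C for 12–16 h. Cells are sonicated and the protein is purified by IMAC (500 mM imidazole elution), then Superdex 200 SEC in 25 mM Tris-HCl pH 7.4, 100 mM NaCl, 1 mM DTT. Pyrophosphate released from GTP-to-c-di-GMP conversion is read by EnzChek.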

[2] = target: tDGC-R158A (Thermotoga maritima, UniProt Q9X2A8, R158A); assay: EnzChek pyrophosphate assay; assay type: biochemical; details: substrate GTP
Method in brief: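 C-terminally 6×His-tagged T. maritima tDGC-R158A is expressed in E. coli BL21(DE3) with kanamycin at 37 °C and induced at OD600 0.8 with 0.8 mM IPTG at 25 °C for 4 h. It is French-press lysed and purified on Ni-NTA with a 20–500 mM imidazole gradient in Tris-HCl pH 8.0. Pyrophosphate from GTP conversion is read by a high-throughput-adapted EnzChek assay, giving % inhibition versus untreated enzyme.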

Cc1cc2c(C(C)C)c(O)c(O)c(C=O)c2c(O)c1-c1c(C)cc2c(C(C)C)c(O)c(O)c(C=O)c2c1O [LP 3145, 1,1′,6,6′,7,7′-hexahydroxy-5,5′-diisopropyl-3,3′-dimethyl-2,2′-binaphthalene-8,8′-dicarbaldehyde]
IC50 [1]: 70.9 µM

CN(CCCn1c2c(c(=O)[nH]c1=O)CSCC2)S(=O)(=O)c1ccc(N)cc1 [LP 4010]
IC50 [1]: 102 µM
% Inhibition of tDGC-R158A ([2]; 200 µM): 20.5%

CC(=O)c1c(O)c(C)c(O)c(Cc2c(O)c3c(c(C(=O)/C=C/c4ccccc4)c2O)OC(C)(C)C=C3)c1O [LP 1062, (E)-1-[6-[(3-acetyl-2,4,6-trihydroxy-5-methylphenyl)methyl]-5,7-dihydroxy-2,2-dimethyl-2H-1-benzopyran-8-yl]-3-phenyl-2-propen-1-one]
IC50 [1]: 73.1 µM

CCOc1ccc(/C=N/NC(=O)c2cc(O)c(O)c(O)c2)cc1CN1CC2CC(C1)c1cccc(=O)n1C2 (stereo not drawn) [LP 3134, N′-((1E)-{4-ethoxy-3-[(8-oxo-1,5,6,8-tetrahydro-2H-1,5-methanopyrido[1,2-a][1,5]diazocin-3(4H)-yl)methyl]phenyl}methylene)-3,4,5-trihydroxybenzohydrazide]
IC50 [1]: 44.9 µM
% Inhibition of tDGC-R158A ([2]; 100 µM): 72.1%
